Data: paper PMC8320611 (Current Research in Toxicology, 2020)

What was measured:
[1] = stated in the introduction, no reference given; cited from earlier work
[2] = test system: HepG2 cells; test: Resazurin reduction assay; assay type: cell-based, human; conditions: HepG2, 1 h or 24 h incubation, 0–100 μM, vs negative control 1% DMSO
Outline: (§1)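 Cells were seeded at 180,000 per well (HepG2 in RPMI 1640, HT29 in DMEM; 5% FCS, 37 °C, 5% CO2). After 24 h they were exposed to 0.1, 1, 10 or 100 μM test compound for 1 h or 24 h, using DMSO stocks diluted 1:100, in triplicate. Controls were 0.1% SDS and 1% DMSO. Cells were washed and given resazurin for 1 h; fluorescence was read at 544/590 nm. Blank-subtracted values are % of DMSO control, mean ± SD of three experiments.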

[3] = test system: HT29 cells; test: Resazurin reduction assay; assay type: cell-based, human; conditions: HT29, 1 h or 24 h incubation, 0–100 μM, vs negative control 1% DMSO
Outline: as §1

[4] = test system: human myelocytic HL-60 leukemia cancer cells; conditions: HL-60, incubation with 0.5–40 μM; ref Park et al., 2008; cited from earlier work
[5] = test system: HT29 clone 19A human colon tumor cells; conditions: ref Pool-Zobel et al., 2000, cited from earlier work; for DNA strand breaks (comet assay): 15 min incubation, 100 μM END and ENL
[6] = test system: HepG2 cells; test: Comet assay; assay type: cell-based, human; conditions: for Total DNA strand breaks with FPG treatment (%-TI): HepG2, 24 h, 10 or 100 μM, FPG treated, two independent experiments; for Background DNA-strand breaks (tail intensity): HepG2, 24 h incubation, 10–100 μM, without FPG
Outline: (§2)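 Cells at 80–90% confluence, viability >80% by trypan blue (HepG2 in RPMI 1640, HT29 in DMEM; 5% FCS) were exposed 24 h to 10 or 100 μM test compound from DMSO stock diluted 1:1000. Controls were 0.1% DMSO and 10 J/m2 UVC. Slides were lysed overnight at 4 °C, then treated with FPG or buffer. Unwinding was pH 13.5, 20 min; electrophoresis 20 min, 25 V. Mean tail intensity was scored on 2 × 50 cells/slide. Without FPG: three independent experiments; with FPG: two, in duplicate.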

[7] = test system: HT29 cells; test: Comet assay; assay type: cell-based, human; conditions: for Total DNA strand breaks with FPG treatment (%-TI): HT29, 24 h, 10 or 100 μM, FPG treated, two independent experiments; for Background DNA-strand breaks (tail intensity): HT29, 24 h incubation, 10–100 μM, without FPG
Outline: as §2

[8] = in vitro studies; ref Prasad, 2000; cited from earlier work
[9] = test system: human ovary carcinoma cell line ES-2; conditions: ES-2, 48 h incubation, at 1 mM; ref Liu et al., 2017; cited from earlier work
[10] = ref Hu et al., 2007; cited from earlier work
[11] = test system: microbiota from human faeces; conditions: incubation with microbiota from human faeces for 24 h; ref Heinonen et al., 2001; cited from earlier work
[12] = test system: extracellular vascular endothelial growth factor (VEGF); conditions: in vivo, mice with established human breast cancer; ref Dabrosin et al., 2002; cited from earlier work

For `COc1cc(C[C@@H](CO[C@@H]2O[C@H](CO)[C@@H](O)[C@H](O)[C@H]2O)[C@H](CO[C@@H]2O[C@H](CO)[C@@H](O)[C@H](O)[C@H]2O)Cc2ccc(O)c(OC)c2)ccc1O` [Seco-DG, seco-diglycoside], the Solubility in water [1] is given as “highly soluble”.

For `COc1cc([C@H]2OC[C@H]3[C@@H]2CO[C@@H]3c2cc(OC)c(O)c(OC)c2)cc(OC)c1O` [Syr, 4,4′-(1S,3aR,4S,6aR)-Tetrahydro-1H,3H-furo[3,4-c]furan-1,4-diylbis(2,6-dimethoxy-phenol)], the Relative vitality [2] is given as “no significant reductions”, the Relative vitality [3] is given as “no significant reductions” and the “Cell vitality (MTT assay)” value [4] is given as “significant concentration-dependent decrease”.

In the case of `O=c1c(-c2ccc(O)cc2)coc2cc(O)cc(O)c12` [genistein, reference compound], the “DNA strand breaks (comet assay)” value [5] is given as “induced highly significant”.

With `OC[C@H](Cc1cccc(O)c1)[C@H](CO)Cc1cccc(O)c1` [END, (2R,3R)-2,3-bis[(3-hydroxyphenyl)methyl]butane-1,4-diol] the Relative vitality [2] was “no significant reductions”, the Relative vitality [3] was “no significant reductions” and the “Total DNA strand breaks with FPG treatment (%-TI)” value (“Total DNA strand breaks … (%-TI)” below) [6] was “No modulation”. The “Background DNA-strand breaks (tail intensity)” value (“Background DNA-strand breaks” below) [6] was “No significant modulation”, the “Total DNA strand breaks … (%-TI)” value [7] was “No modulation” and the “Background DNA-strand breaks” value [7] was “No significant modulation”. The “Levels of reactive oxygen species (antioxidant effect)” value (“Levels of reactive oxygen species” below) [8] was “reduce the levels of reactive oxygen species”, the Vitality [9] was “significant decrease in vitality” and the “DNA strand breaks (comet assay)” value [5] was “no differences to the negative control”. For the same molecule, the “Oxidised pyrimidine DNA bases” value [5] was “reduced” and the “Protection against DNA damage and lipid peroxidation” value (shortened to “Protection”) [10] was “protect against DNA damage and lipid peroxidation”.

For `COc1cc([C@H]2OC[C@H]3[C@@H]2CO[C@@H]3c2ccc(O[C@@H]3O[C@H](CO)[C@@H](O)[C@H](O)[C@H]3O)c(OC)c2)ccc1O[C@@H]1O[C@H](CO)[C@@H](O)[C@H](O)[C@H]1O` [Pin-DG, pinoresinol diglycoside], the “Conversion into END and ENL” value [11] is listed as 55%.

For `COc1cc(C[C@@H](CO)[C@H](CO)Cc2ccc(O)c(OC)c2)ccc1O` [Seco, secoisolariciresinol], the “Conversion into END and ENL” value [11] is given as 72%, the “Levels of reactive oxygen species” value [8] is given as “reduce the levels of reactive oxygen species” and the “Protection” value [10] is given as “protect against DNA damage and lipid peroxidation”.

In the case of `O=C1OC[C@H](Cc2cccc(O)c2)[C@H]1Cc1cccc(O)c1` [ENL, (3R,4R)-3,4-bis[(3-hydroxyphenyl)methyl]oxolan-2-one], the Relative vitality [2] is reported as “no significant reductions”, the Relative vitality [3] is reported as “no significant reductions” and the “Total DNA strand breaks … (%-TI)” value [6] is reported as “no significant modulation”. The “Background DNA-strand breaks” value [6] was “No significant modulation”, the “Total DNA strand breaks … (%-TI)” value [7] was “no significant modulation” and the “Background DNA-strand breaks” value [7] was “No significant modulation”. For the same molecule, the “Extracellular VEGF” value [12] was “suppressed”, the “Levels of reactive oxygen species” value [8] was “reduce the levels of reactive oxygen species” and the Vitality [9] was “significant decrease in vitality”. The “DNA strand breaks (comet assay)” value [5] was “no differences to the negative control”, the “Oxidised pyrimidine DNA bases” value [5] was “reduced” and the “Oxidized purine DNA bases” value [5] was “had such an impact”. The “Protection” value [10] was “protect against DNA damage and lipid peroxidation”.
